# Experimental data from different studies.
# Lines come from different studies, so protocols differ.
# MAPK14: Mitogen-activated protein kinase 14 (MAPK14, Homo sapiens, UniProt Q16539)
# Ephx2: Bifunctional epoxide hydrolase 2 (Ephx2, Rattus norvegicus, UniProt P80299)
# HTR1A: 5-hydroxytryptamine receptor 1A (HTR1A, Homo sapiens, UniProt P08908)
# PDE3A: cGMP-inhibited 3',5'-cyclic phosphodiesterase 3A (PDE3A, Homo sapiens, UniProt Q14432)
# LRRK2: Leucine-rich repeat serine/threonine-protein kinase 2 (LRRK2, Homo sapiens, UniProt Q5S007)
SMILES,target,observed,mode,technique,IC50
Cc1ccc(NC(=O)c2cccc(N(C)C)c2)cc1NC(=O)c1ccc(O)cc1,MAPK14,enzyme activity,inhibitor,ADP detection,300 nM
CC(O)C(C)C(=O)N1CCC(NC(=O)Nc2ccc(OC(F)(F)F)c(F)c2)CC1 (centres unmarked),Ephx2,enzyme activity,inhibitor,,4.3 nM
COc1ccc2c(Oc3ccc4c(C(=O)Nc5ccccc5N)cccc4c3)ccnc2c1,MAPK14,enzyme activity,inhibitor,,> 500 nM
CC(C)(C)n1nc(-c2ccc3nc(OC4CC4)ccc3c2)c(C(N)=O)c1N,MAPK14,cell-free assay,,,> 10000 nM
CC1Cc2ccccc2N1C(=O)NCCCCN(C)[C@@H]1Cc2cccc3[nH]c(=O)n(c23)C1 (mixture of isomers),HTR1A,ligand displacement,,radioligand,25.6 nM
CC(C)C[C@H](NC(=O)[C@H]1O[C@@H]1C(=O)O)C(=O)NCCCCN=C(N)N,"Dipeptidyl peptidase 1 (CTSC, Homo sapiens, UniProt P53634)",enzyme activity,inhibitor,,735 nM
CCCCCCOC(=O)c1ccccc1C(=O)c1ccc(N(CC)CC)cc1O,"Estrogen receptor (ESR1, Homo sapiens, UniProt P03372)",reporter gene,antagonist,,4760 nM
CCC(C)(O)C(=O)N1CCC(NC(=O)Nc2ccc(OC(F)(F)F)c(F)c2)CC1 (centres unmarked),Ephx2,enzyme activity,inhibitor,,10.6 nM
CC(C)(C)n1nc(-c2cnc3cc(OC4CC4)ccc3c2)c(C(N)=O)c1N,"Death-associated protein kinase 3 (DAPK3, Homo sapiens, UniProt O43293)",cell-free assay,,,> 10000 nM
N#Cc1ccc(COc2cccc(C3CCN(Cc4nc5ccc(C(=O)O)cc5n4C[C@@H]4CCO4)CC3)n2)c(F)c1,PDE3A,enzyme activity,inhibitor,,2300 nM
N#C/C(=C\c1ccc(O)c(O)c1)C(=O)OC/C=C/c1ccccc1,"Leucine-rich repeat serine/threonine-protein kinase 2 (LRRK2, Homo sapiens, UniProt Q5S007, G2019S)",enzyme activity,inhibitor,radiometric,231 nM
CC/C(=N\NC(=O)C(C)Nc1ccccc1)c1ccc(O)c(C)c1O (centres unmarked),"cAMP-dependent protein kinase catalytic subunit beta (PRKACB, Homo sapiens, UniProt P22694)",enzyme activity,inhibitor,,24.9 nM
COc1cc(C[C@H]2C(=O)OC[C@@H]2Cc2ccc(OC)c(OC)c2)ccc1O,PDE3A,enzyme activity,inhibitor,,> 20000 nM
CN(CCCCNC(=O)c1cc2ccccc2[nH]1)[C@@H]1Cc2cccc3[nH]c(=O)n(c23)C1,HTR1A,ligand displacement,,radioligand,137 nM
CN1CCN(c2ccc(Nc3ncc4cc(C#N)c(=O)n(C5CCCC5)c4n3)cc2)CC1,"Mitogen-activated protein kinase kinase kinase kinase 4 (MAP4K4, Homo sapiens, UniProt O95819)",enzyme activity,inhibitor,,245 nM
CCOCc1nc(O)c(-c2nnc(Cc3ccc(Cl)cn3)o2)c(O)c1-c1c(OC)cccc1OC,"Alpha-2C adrenergic receptor (ADRA2C, Homo sapiens, UniProt P18825)",ligand displacement,,radioligand,> 30000 nM
Cc1cnc(-c2ccc(-c3ccc(NC(=O)Nc4c(F)cc(F)cc4F)cc3F)c3c2C(=O)NC3)[nH]1,LRRK2,enzyme activity,inhibitor,,13.4 nM
Cc1nn2c(-c3c(C)nn(C)c3-c3ccc(C(F)(F)F)cc3)nc(CO)c2c(=O)[nH]1,PDE3A,enzyme activity,inhibitor,,11800 nM
O=C(/C=C/c1ccc(O)c(O)c1)O[C@H](Cc1ccc(O)c(O)c1)C(=O)O,LRRK2,enzyme activity,inhibitor,radiometric,1870 nM
CCCC[C@H](NC(=O)[C@H](C)c1c(C)[nH]c2ccc(O)cc12)c1ncc(-c2cc3ccccc3nc2OC)[nH]1,"Prostaglandin E2 receptor EP3 subtype (PTGER3, Homo sapiens, UniProt P43115)",enzyme activity,,,8650 nM
